# Data as given in paper PMC9476207 (ACS Omega, 2022).
# Key:
# Test in all cases: NCI-60 single-dose antiproliferative screen
# Type in all cases: cell-based
# HCT-15 = conditions: Homo sapiens, HCT-15, 48 h, read-out: growth percent
# Method in brief: (§1)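 NCI-60 protocol. Lines were grown in RPMI 1640 with 5% FBS and 2 mM L-glutamine, plated and incubated 24 h at 37 °C; time-zero plates were TCA-fixed. The test compound was dissolved in DMSO, diluted in medium with 50 μg/mL gentamicin and given once at a final 10^-5 M (DMSO control) for 48 h. Cells were fixed with cold TCA (1 h, 4 °C) and stained with 0.4% SRB in 1% acetic acid for 10 min. Dye was dissolved in 10 mM Trizma base and read at 515 nm. Growth percent was calculated from time-zero, test and control ODs.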
# OVCAR-4 = conditions: Homo sapiens, OVCAR-4, 48 h, read-out: growth percent
# Method in brief: as §1
# SK-MEL-2 = conditions: Homo sapiens, SK-MEL-2, 48 h, read-out: growth percent
# Method in brief: (§2)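 Cells grown in RPMI 1640 with 5% FBS and 2 mM L-glutamine, plated and held 24 h at 37 °C; time-zero plates TCA-fixed. DMSO stocks were diluted in gentamicin-containing medium to a final 10^-5 M, with a DMSO-only control. Exposure 48 h, 5% CO2. Adherent cells TCA-fixed 1 h at 4 °C, stained with 0.4% SRB, solubilised in 10 mM Trizma base, read at 515 nm. Growth percent derived from ODtzero, ODtest and ODctrl.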
# T-47D = conditions: Homo sapiens, T47D, 48 h, read-out: growth percent
# Method in brief: as §2
# SK-MEL-28 = conditions: Homo sapiens, SK-MEL-28, 48 h, read-out: growth percent
# Method in brief: as §2
# SN12C = conditions: Homo sapiens, 48 h, read-out: growth percent
# Method in brief: as §2
# M14 = conditions: Homo sapiens, M14, 48 h, read-out: growth percent
# Method in brief: as §1
# MDA-MB-435 = conditions: Homo sapiens, MDA-MB-435, 48 h, read-out: growth percent
# Method in brief: as §1
# COLO205 = conditions: Homo sapiens, COLO 205, 48 h, read-out: growth percent
# Method in brief: as §1
# SW-620 = conditions: Homo sapiens, SW-620, 48 h, read-out: growth percent
# Method in brief: as §2
# HS 578T = conditions: Homo sapiens, 48 h, read-out: growth percent
# Method in brief: as §1
# MDA-MB-468 = conditions: Homo sapiens, MDA-MB-468, 48 h, read-out: growth percent
# Method in brief: as §1
# MDA-MB-231 ATCC = conditions: Homo sapiens, MDA-MB-231, 48 h, read-out: growth percent
# Method in brief: as §1
# BT-549 = conditions: Homo sapiens, BT-549, 48 h, read-out: growth percent
# Method in brief: as §1
# SK-MEL-5 = conditions: Homo sapiens, SK-MEL-5, 48 h, read-out: growth percent
# Method in brief: as §2
# OVCAR-8 = conditions: Homo sapiens, OVCAR-8, 48 h, read-out: growth percent
# Method in brief: as §1
# HOP-92 = conditions: Homo sapiens, HOP-92, 48 h, read-out: growth percent
# Method in brief: as §1
# KM12 = conditions: Homo sapiens, KM12, 48 h, read-out: growth percent
# Method in brief: as §1
# EKVX = conditions: Homo sapiens, 48 h, read-out: growth percent
# Method in brief: as §1
# TK-10 = conditions: Homo sapiens, TK-10, 48 h, read-out: growth percent
# Method in brief: as §2
# UACC-257 = conditions: Homo sapiens, UACC-257, 48 h, read-out: growth percent
# Method in brief: as §2
# SK-OV-3 = conditions: Homo sapiens, SK-OV-3, 48 h, read-out: growth percent
# Method in brief: as §2
# K-562 = conditions: Homo sapiens, K562, 48 h, read-out: growth percent
# Method in brief: as §1
# SF-268 = conditions: Homo sapiens, SF-268, 48 h, read-out: growth percent
# Method in brief: as §1
# U251 = conditions: Homo sapiens, U-251, 48 h, read-out: growth percent
# Method in brief: as §2
# OVCAR-5 = conditions: Homo sapiens, OVCAR-5, 48 h, read-out: growth percent
# Method in brief: as §1
# SR = conditions: Homo sapiens, 48 h, read-out: growth percent
# Method in brief: as §2
# MALME-3M = conditions: Homo sapiens, 48 h, read-out: growth percent
# Method in brief: as §1
# A549/ATCC = conditions: Homo sapiens, A549, 48 h, read-out: growth percent
# Method in brief: as §1
# SF-539 = conditions: Homo sapiens, SF-539, 48 h, read-out: growth percent
# Method in brief: as §2
# SNB-75 = conditions: Homo sapiens, SNB-75, 48 h, read-out: growth percent
# Method in brief: as §2
# SNB-19 = conditions: Homo sapiens, SNB-19, 48 h, read-out: growth percent
# Method in brief: as §2
# MOLT-4 = conditions: Homo sapiens, MOLT-4, 48 h, read-out: growth percent
# Method in brief: as §1
# UO-31 = conditions: Homo sapiens, UO-31, 48 h, read-out: growth percent
# Method in brief: as §2
# CCRF-CEM = conditions: Homo sapiens, 48 h, read-out: growth percent
# Method in brief: as §1
# NCI-H460 = conditions: Homo sapiens, NCI-H460, 48 h, read-out: growth percent
# Method in brief: as §1
compound,measurement,setting,value
"COc1cc(CNC(=O)C[C@H](C)CCC=C(C)C)ccc1OCc1cn(-c2ccc(Cl)cc2)nn1 [18b, (R)-N-(4-((1-(4-Chlorophenyl)-1H-1,2,3-triazol-4-yl)methoxy)-3-methoxybenzyl)-3,7-dimethyloct-6-enamide]",activity at 10 µM,HCT-15,65.3%
same,activity at 10 µM,OVCAR-4,52.7%
same,activity at 10 µM,SK-MEL-2,83.6%
same,activity at 10 µM,T-47D,52.5%
same,activity at 10 µM,SK-MEL-28,87%
same,activity at 10 µM,SN12C,67.7%
same,activity at 10 µM,M14,90.8%
same,activity at 10 µM,MDA-MB-435,84.9%
same,activity at 10 µM,COLO205,91.1%
same,activity at 10 µM,SW-620,76.8%
same,activity at 10 µM,HS 578T,71.4%
same,activity at 10 µM,MDA-MB-468,41.3%
same,activity at 10 µM,MDA-MB-231 ATCC,59.6%
same,activity at 10 µM,BT-549,87.4%
same,activity at 10 µM,SK-MEL-5,62.8%
same,activity at 10 µM,OVCAR-8,49.1%
same,activity at 10 µM,HOP-92,53%
same,activity at 10 µM,KM12,87.7%
same,activity at 10 µM,EKVX,75.3%
same,activity at 10 µM,TK-10,95.6%
same,activity at 10 µM,UACC-257,85.5%
same,activity at 10 µM,SK-OV-3,72.1%
same,activity at 10 µM,K-562,53.5%
same,activity at 10 µM,SF-268,95.4%
same,activity at 10 µM,U251,57.7%
same,activity at 10 µM,OVCAR-5,80.7%
same,activity at 10 µM,SR,65.8%
same,activity at 10 µM,MALME-3M,68.3%
same,activity at 10 µM,A549/ATCC,57.1%
same,activity at 10 µM,SF-539,67.7%
same,activity at 10 µM,SNB-75,41.6%
same,activity at 10 µM,SNB-19,78.6%
same,activity at 10 µM,MOLT-4,71.7%
same,activity at 10 µM,UO-31,62.5%
same,activity at 10 µM,CCRF-CEM,92.9%
same,activity at 10 µM,NCI-H460,65%
